Published values from different studies.
Protocols differ between the studies behind these lines.
Target: Focal adhesion kinase 1 (PTK2, Homo sapiens, UniProt Q05397)

Cc1ccc(NC(=O)c2ccnc(C(F)(F)F)c2)cc1-c1cc(OCCO)nc(N2CCOCC2)c1
remaining signal (cell-free assay; 1 µM): 100%

COc1ccc2oc(-c3ccc4nc(N)oc4c3)c/c(=N\c3ccccc3NC(=O)CCN)c2c1
remaining binding (binding; 1 µM): 84%

C#Cc1cnc(Nc2ccnc(CO)c2)nc1Nc1ccccc1S(C)(=O)=NC#N (stereo not shown)
remaining signal (cell-free assay; 1 µM): 40%

C=CC(=O)N1CCC[C@@H](n2nc(-c3ccc(Oc4ccccc4)cc3)c3c(N)ncnc32)C1
inhibition (enzyme activity, inhibitor; 1 µM): 5%

CCCCC(=O)Nc1ccc(-c2ccc3ncn(CCC)c(=O)c3c2)cn1
remaining binding (binding, competition with immobilised ligand; 0.5 µM): 87%

Cc1cc(O)c(-c2ccc([C@@H](C)CN(C)C)cc2)c2c1[nH]c(=O)c1sccc12
inhibition (enzyme activity, inhibitor; 0.1 µM): 8.92%

CO[C@@H]1[C@H](N(C)C(=O)c2ccccc2)C[C@H]2O[C@]1(C)n1c3ccccc3c3c4c(c5c6ccccc6n2c5c31)C(=O)NC4
inhibition (enzyme activity, inhibitor; 1 µM): 2%

N#Cc1ccc(NC(=O)Nc2ccccc2)cc1
remaining binding (cell-free assay, competition with immobilised ligand; 25 µM): 100%

C[C@H]1CC[C@H](n2c3cnccc3c3cnc(Nc4ccc5c(n4)CCN(C(=O)CO)C5)nc32)CC1
remaining signal (cell-free assay, inhibitor; 1 µM): 69%

C#Cc1cc(-c2cc(Nc3nc(N[C@@H](C)c4ccc(F)cn4)ncc3Cl)n[nH]2)ccc1C=O
inhibition (enzyme activity, inhibitor; 0.2 µM): 31.2%
